In series [1] the test system is MDA-MB-231. Briefly: Antiproliferative activity against human MDA-MB-231 cells assessed as reduction in cell viability at 10 uM after 4 days by [3H]-thymidine incorporation assay relative to control. The series is classed as functional. An outline of the steps:
(§1)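 MDA-MB-231 and HCT116 cells (ATCC) seeded at 3000 cells/well on tissue-culture-treated plates as monolayers and incubated 3 days. Compound then added for four days. 3H-thymidine pulse of 0.04 µCi/well for 5 h before harvest. Proliferation read as 3H-thymidine incorporation into S-phase DNA. Mean % of untreated cells is reported; IC50 is the concentration giving 50% inhibition.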
In general terms: Incorporation of labelled thymidine or its analogues reports DNA synthesis.

The nature of series [2]: Dissociation constant, pKa of the compound. Format: physicochemical.
Series [3] concerns HCT-116. Briefly: Antiproliferative activity against human HCT116 cells assessed as reduction in cell viability at 10 uM after 4 days by [3H]-thymidine incorporation assay relative to control. Format: functional. The method, boiled down:
as §1

Series [4] relates to MDA-MB-231. Briefly: Induction of DNA double strand breaks in human MDA-MB-231 cells assessed as gammaH2AX phosphorylation at 10 uM incubated for 16 hrs by flow cytometry (reference value: 6.1 +/-0.7%). The series is classed as functional.
A short description of series [5]: Stability of carbenium ionic form, pKR+ of the compound by spectrophotometric analysis. The series is classed as physicochemical. The method, boiled down:
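Calibration of molar absorbance at the 330 nm peak, made with the compound in 0.1 M acetic acid, where the alcohol is completely ionised. pKR+ derived from the absorbance relationship in eqn (1).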

In series [6] the test system is HCT-116. Briefly: Antiproliferative activity against human HCT116 cells assessed as reduction in cell viability after 4 days by [3H]-thymidine incorporation assay. Format: functional, cell-based. The method, boiled down: as §1
Series [7] relates to MDA-MB-231. Briefly: Induction of DNA double strand breaks in human MDA-MB-231 cells assessed as gammaH2AX phosphorylation at 5 uM incubated for 16 hrs by flow cytometry (reference value: 6.1 +/-0.7%). Format: functional. For orientation: Flow cytometry measures light scatter and fluorescence of single cells or particles in a stream.
Series [8] has as its system MDA-MB-231. Briefly: Induction of DNA double strand breaks in human MDA-MB-231 cells assessed as gammaH2AX phosphorylation at 1 uM incubated for 16 hrs by flow cytometry (reference value: 6.1 +/-0.7%). The series is classed as functional.
Series [9] relates to Calf thymus DNA. Briefly: Binding affinity to calf thymus DNA assessed as binding constant by emission titration analysis. The series is classed as nucleic-acid assay. As to conditions: Bos taurus.
Series [10] has as its system MDA-MB-231. Briefly: Antiproliferative activity against human MDA-MB-231 cells assessed as reduction in cell viability after 4 days by [3H]-thymidine incorporation assay. Format: functional, cell-based. An outline of the steps:
as §1

Series [11] concerns HCT-116. Briefly: Antiproliferative activity against human HCT116 cells cultured as 3D-spheroids assessed as reduction in cell viability after 4 days by [3H]-thymidine incorporation assay. The series is classed as functional, cell-based. The method, boiled down:
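HCT116 spheroids: 4000 cells/well seeded in ultra-low attachment plates, then centrifuged at 1000 × g for 10 min to start spheroid formation. After 3 days, compounds added for four days. 3H-thymidine (0.08 µCi/well) added 16 h before harvest. Inhibition read as thymidine incorporation relative to untreated cells. IC50 is the concentration giving 50% inhibition.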

Series [12] concerns MDA-MB-231. Briefly: Cell cycle arrest in human MDA-MB-231 cells assessed as accumulation at S-phase at 1 uM incubated for 16 hrs by flow cytometry. The series is classed as functional, cell-based. An outline of the steps: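 Cells seeded at 106 per well in 6-well plates, exposed to compound for 16 h, harvested, washed, blocked in 1% FCS/PBS. Stained with anti-γH2AX (phospho-Ser139, 1:500, 2 h, room temperature), then Alexa 488 anti-mouse Fab (1:400, 1 h, room temperature, dark). Counterstained with RNase (1 µg/mL) plus propidium iodide (10 µg/mL) for 30 min. Cell-cycle profiles read by flow cytometry.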

For series [13], the system named is Calf thymus DNA. Briefly: Binding affinity to calf thymus DNA assessed as binding constant at 1 uM incubated for 24 hrs by competitive dialysis technique. Format: nucleic-acid assay. As to conditions: Bos taurus.
Series [14] deals with MDA-MB-231. Briefly: Cell cycle arrest in human MDA-MB-231 cells assessed as accumulation at G2 phase at 1 to 10 uM incubated for 16 hrs by flow cytometry. The series is classed as functional, cell-based.
In another series the test system is dsDNA. Briefly: Binding affinity to 12-mer duplex oligonucleotide (unknown origin) assessed as melting temperature at 5 uM in sodium phosphate buffer at pH 7 by UV-VIS spectrophotometry (reference value: 52.8 degC). Format: nucleic-acid assay.
The test system of series [15] is MDA-MB-231. Briefly: Cell cycle arrest in human MDA-MB-231 cells assessed as accumulation at G1 phase at 1 to 10 uM incubated for 16 hrs by flow cytometry. Format: functional, cell-based.
The subject of series [16] is Calf thymus DNA. Briefly: Binding affinity to calf thymus DNA assessed as binding constant at 25 uM in sodium phosphate buffer solution at pH 7 by UV-Visible spectrophotometry. As to conditions: Bos taurus. The series is classed as nucleic-acid assay.
Series [17] relates to MDA-MB-231. Briefly: Antiproliferative activity against human MDA-MB-231 cells assessed as cell viability at 10 uM after 4 days by [3H]-thymidine incorporation assay relative to control. Format: functional. As to conditions: read-out: Activity. The method, boiled down:
as §1

The test system of series [18] is MDA-MB-231. Briefly: Cell cycle arrest in human MDA-MB-231 cells assessed as accumulation at S-phase at 1 to 10 uM incubated for 16 hrs by flow cytometry. Format: functional, cell-based.
In series [19] the test system is HCT-116. Briefly: Antiproliferative activity against human HCT116 cells assessed as cell viability at 10 uM after 4 days by [3H]-thymidine incorporation assay relative to control. Format: functional. As to conditions: read-out: Activity. The method, boiled down:
as §1

Consider six compounds from ChEMBL document CHEMBL4373677, “The cytotoxic potential of cationic triangulenes against tumour cells” (Medchemcomm, 2019).

The inhibition is how much of the control response was suppressed. As usually defined, the pKa is the negative logarithm of the acid dissociation constant. Low readings indicate a stronger acid or weaker base, high ones a weaker acid or stronger base. As a reminder, the IC50 is the point on the concentration scale where inhibition reaches its midpoint. What is called Tm is the temperature at which the thermal transition is half complete.

Calls of active or inactive are those of the source. No cut-off for these calls is given here.

`c1cc2[nH]c3cccc4oc5cccc6oc(c1)c2[c+](c34)c65`: the inhibition at 10 µM with MDA-MB-231 [1] and with HCT-116 [3] was 12 to 25% throughout. Moreover, the pKa in series [2] was found to be 5.7.

Consider `CCCn1c2cccc3oc4cccc5oc6cccc1c6[c+](c45)c32`, for which the Activity is listed as 27.8% with MDA-MB-231 [4], 30.6% in the series with MDA-MB-231 [7] and 12.9% with MDA-MB-231 [8]. The inhibition result in the series on MDA-MB-231 [1] and in the series on HCT-116 [3] was “Active” throughout. In series [5], the “pKR+” value amounted to 14.5. Also, the IC50 in the series on HCT-116 [6] is 256 to 321 nM; in the series with MDA-MB-231 [10], 87.5 nM; with HCT-116 [11], 38 nM. In the series with Calf thymus DNA [9], the Kb stood at 8.1 ×10⁶ /M.

For `CC[C@@]1(O)C(=O)OCc2c1cc1n(c2=O)Cc2cc3ccccc3nc2-1` [CAMPTOTHECIN], the IC50 came out at 8.5 nM in the series with HCT-116 [6] and 28.4 nM with MDA-MB-231 [10]. For the same compound, in the series on MDA-MB-231 [8], the Activity was 73.6%. In addition, in the series on MDA-MB-231 [12], the outcome was Active.

Turning to `c1cc2oc3cccc4oc5cccc6oc(c1)c2[c+](c34)c65`, the Activity in the series on MDA-MB-231 [4] was 43.6%; in the series on MDA-MB-231 [7], 57.5%; in the series with MDA-MB-231 [8], 8.8%. The “pKR+” value in series [5] is given as 9.1. For the same compound, the IC50 in the series with HCT-116 [6] was 708 nM; in the series on MDA-MB-231 [10], 448 nM; in the series with HCT-116 [11] it was over 1000 nM. Moreover, the Kb in the series with Calf thymus DNA [13] and in the series with Calf thymus DNA [16] was 4.1 ×10⁴ /M throughout. For the same compound, the result in the series with MDA-MB-231 [14] and in the series with MDA-MB-231 [15] was Active. Moreover, the Tm in the series on dsDNA was 57.3 °C. The viability at 10 µM in the series on MDA-MB-231 [17] and with HCT-116 [19] was under 1% in each case. In the series with MDA-MB-231 [18], the outcome was inactive.

As to `CCCn1c2cccc3oc4cccc5c4[c+](c32)c2c1cccc2n5CCC`, the results for the Activity in the series with MDA-MB-231 [4], in the series on MDA-MB-231 [7] and in the series with MDA-MB-231 [8] were 2.4%, 1.3% and 13.6%, respectively. The inhibition entry with MDA-MB-231 [1] and in the series with HCT-116 [3] was “Active” each time. Besides, in series [5], the “pKR+” value worked out at 19.4. Further, the IC50 in the series on HCT-116 [6] was 106 to 111 nM; with MDA-MB-231 [10], 77.5 nM; in the series with HCT-116 [11], 21 nM.

Take `CCCCn1c2cccc3c2[c+]2c4c1cccc4n(CCCC)c1cccc(c12)n3CCCC.F[B-](F)(F)F`: in series [5], the “pKR+” value turned out to be 23.7. Besides, the inhibition entry in the series with HCT-116 [3] is “Active”.
